The text below walks through data of ChEMBL document CHEMBL1932929, “Lead optimization of 2-(piperidin-3-yl)-1H-benzimidazoles: identification of 2-morpholin- and 2-thiomorpholin-2-yl-1H-benzimidazoles as selective and CNS penetrating H₁-antihistamines for insomnia” (Bioorg Med Chem Lett, 2012).

The nature of data set [1]: Ratio drug uptake in brain to plasma of Sprague-Dawley rat at 30 mg/kg, po measured after 4 hrs. In kind it is ADME, organism-based. Further details: dose 30 mg/kg, route oral. As to conditions: read-out: BPR. In short, it runs like this: (§1)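 Single oral dose to Sprague Dawley rats; plasma and brain levels measured at 4 h; brain/plasma ratio taken from these 4 h levels.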

Data set [2] can be described thus: Drug uptake in brain of Sprague-Dawley rat at 30 mg/kg, po measured after 4 hrs. Type of data set: ADME, organism-based. Further details: dose 30 mg/kg, route oral. Particulars: read-out: Drug uptake. The method, boiled down:
as §1

Data set [3] is described as follows: Drug uptake in plasma of Sprague-Dawley rat at 30 mg/kg, po measured after 4 hrs. Type of data set: ADME, organism-based. Particulars: read-out: Drug uptake. Further details: dose 30 mg/kg, route oral. In short, it runs like this:
as §1

Data set [4] is described as follows: Lipophilicity, log P of the compound. As to conditions: octanol/water. Type of data set: physicochemical. In short, it runs like this:
(§2)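 Calculated values, not experimentally measured.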

Data set [5] can be described thus: Dissociation constant, pKa of the compound. In kind it is physicochemical. The method, boiled down:
as §2

Data set [6] in a line: Drug uptake in brain of Sprague-Dawley rat at 10 mg/kg, po measured after 4 hrs. In kind it is ADME, organism-based. Further details: dose 10 mg/kg, route oral. As to conditions: read-out: Drug uptake.

One may read the logP as a log measure of how a compound divides between an organic and an aqueous phase. In general, pKa refers to the pH at which an ionisable group is half protonated.

With `COc1ccc(Cn2c([C@H]3CNCCS3)nc3ccccc32)cc1`, in data set [1], the Kp at 4 h was determined as 1.4. The values for the concentration at 4 h in data set [2] and in data set [3] were 380 ng/g and 260 ng/mL, respectively.
In data set [4], `Cc1ccc(Cn2c([C@@H]3CNCCS3)nc3ccccc32)cc1C` displayed a logP of 3.3. In data set [5], this molecule gave a pKa of 7.5.
Take `CN(CC1CCOCC1)C1CCN(c2nc3ccccc3n2Cc2ccc(F)cc2)CC1`: in data set [6], the concentration at 4 h amounted to 94 ng/g.
Turning to `Cc1ccc(Cn2c(C3CNCCO3)nc3ccccc32)cc1C` (single isomer, unassigned; (+)), the logP in data set [4] is 3.4. The molecule further yielded a pKa in data set [5] of 7.4.
